Assay results taken from ChEMBL document CHEMBL5649170, “Sustained microglial depletion with CSF1R inhibitor impairs parenchymal plaque development in an Alzheimer's disease model” (Nat Commun, 2019).
The source made the active and inactive calls. The calls are words filed in the database; no cut-off is given here.

Legend:
[1] = Drug concentration in wildtype mouse brain at 600 ppm administered as rodent chow starting from 1.5 months and measured after 5 months; format: ADME, tissue-based; settings: route po, time 3.5 months, read-out: Ct
Outline: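 WT or 5xFAD mice were fed PLX3397 in AIN-76A chow at 600 ppm or 75 ppm from 1.5 to 5 months of age. Terminal brain and plasma drug concentrations were determined at study end.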

[2] = molecular target: T1, Macrophage colony-stimulating factor 1 receptor (Mus musculus) (UniProt P09581); experiment: In vivo inhibition of CSF1R in wildtype mouse assessed as microglial numbers by measuring number of Iba positive cells per FOV in somatosensory cortex at 75 ppm administered as rodent chow starting from 1.5 months and measured after 5 months by immunolabeling based confocal microscopic analysis (reference value: 218 to 349); format: functional; settings: route po, time 3.5 months
T1 sequence (whole entry): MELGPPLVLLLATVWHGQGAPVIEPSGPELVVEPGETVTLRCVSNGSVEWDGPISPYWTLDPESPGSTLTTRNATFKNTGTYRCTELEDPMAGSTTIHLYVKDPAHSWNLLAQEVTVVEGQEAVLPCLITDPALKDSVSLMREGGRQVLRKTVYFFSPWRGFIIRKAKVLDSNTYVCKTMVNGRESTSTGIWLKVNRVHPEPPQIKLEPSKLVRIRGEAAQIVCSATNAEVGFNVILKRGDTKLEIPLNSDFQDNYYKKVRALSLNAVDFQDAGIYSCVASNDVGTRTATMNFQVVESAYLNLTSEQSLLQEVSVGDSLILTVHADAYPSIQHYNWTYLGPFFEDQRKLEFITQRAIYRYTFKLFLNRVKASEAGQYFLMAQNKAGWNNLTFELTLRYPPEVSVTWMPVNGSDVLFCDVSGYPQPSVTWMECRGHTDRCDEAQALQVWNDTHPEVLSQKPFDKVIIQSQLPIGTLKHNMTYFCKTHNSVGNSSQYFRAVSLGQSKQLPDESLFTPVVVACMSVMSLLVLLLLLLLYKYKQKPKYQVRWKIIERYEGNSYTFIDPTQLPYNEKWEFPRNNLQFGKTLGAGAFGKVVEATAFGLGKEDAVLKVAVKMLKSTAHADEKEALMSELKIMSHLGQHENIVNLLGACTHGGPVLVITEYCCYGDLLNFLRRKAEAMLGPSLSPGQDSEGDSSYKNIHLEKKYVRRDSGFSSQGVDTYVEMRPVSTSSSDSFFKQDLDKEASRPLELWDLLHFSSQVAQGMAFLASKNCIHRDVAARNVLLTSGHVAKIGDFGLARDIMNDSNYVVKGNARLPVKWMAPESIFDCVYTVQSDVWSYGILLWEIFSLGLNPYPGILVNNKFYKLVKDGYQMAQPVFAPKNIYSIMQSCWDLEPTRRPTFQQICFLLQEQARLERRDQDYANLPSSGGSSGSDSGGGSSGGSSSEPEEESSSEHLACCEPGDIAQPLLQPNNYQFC

[3] = molecular target: Tyrosine-protein kinase ABL1 (Homo sapiens, UniProt P00519); experiment: Inhibition of ABL1 (unknown origin)
[4] = molecular target: Tyrosine-protein kinase ABL2 (Homo sapiens, UniProt P42684); experiment: Inhibition of ABL2 (unknown origin)
[5] = molecular target: ALK tyrosine kinase receptor (Homo sapiens, UniProt Q9UM73); experiment: Inhibition of ALK (unknown origin)
ALK tyrosine kinase receptor, sequence (Q9UM73 whole entry): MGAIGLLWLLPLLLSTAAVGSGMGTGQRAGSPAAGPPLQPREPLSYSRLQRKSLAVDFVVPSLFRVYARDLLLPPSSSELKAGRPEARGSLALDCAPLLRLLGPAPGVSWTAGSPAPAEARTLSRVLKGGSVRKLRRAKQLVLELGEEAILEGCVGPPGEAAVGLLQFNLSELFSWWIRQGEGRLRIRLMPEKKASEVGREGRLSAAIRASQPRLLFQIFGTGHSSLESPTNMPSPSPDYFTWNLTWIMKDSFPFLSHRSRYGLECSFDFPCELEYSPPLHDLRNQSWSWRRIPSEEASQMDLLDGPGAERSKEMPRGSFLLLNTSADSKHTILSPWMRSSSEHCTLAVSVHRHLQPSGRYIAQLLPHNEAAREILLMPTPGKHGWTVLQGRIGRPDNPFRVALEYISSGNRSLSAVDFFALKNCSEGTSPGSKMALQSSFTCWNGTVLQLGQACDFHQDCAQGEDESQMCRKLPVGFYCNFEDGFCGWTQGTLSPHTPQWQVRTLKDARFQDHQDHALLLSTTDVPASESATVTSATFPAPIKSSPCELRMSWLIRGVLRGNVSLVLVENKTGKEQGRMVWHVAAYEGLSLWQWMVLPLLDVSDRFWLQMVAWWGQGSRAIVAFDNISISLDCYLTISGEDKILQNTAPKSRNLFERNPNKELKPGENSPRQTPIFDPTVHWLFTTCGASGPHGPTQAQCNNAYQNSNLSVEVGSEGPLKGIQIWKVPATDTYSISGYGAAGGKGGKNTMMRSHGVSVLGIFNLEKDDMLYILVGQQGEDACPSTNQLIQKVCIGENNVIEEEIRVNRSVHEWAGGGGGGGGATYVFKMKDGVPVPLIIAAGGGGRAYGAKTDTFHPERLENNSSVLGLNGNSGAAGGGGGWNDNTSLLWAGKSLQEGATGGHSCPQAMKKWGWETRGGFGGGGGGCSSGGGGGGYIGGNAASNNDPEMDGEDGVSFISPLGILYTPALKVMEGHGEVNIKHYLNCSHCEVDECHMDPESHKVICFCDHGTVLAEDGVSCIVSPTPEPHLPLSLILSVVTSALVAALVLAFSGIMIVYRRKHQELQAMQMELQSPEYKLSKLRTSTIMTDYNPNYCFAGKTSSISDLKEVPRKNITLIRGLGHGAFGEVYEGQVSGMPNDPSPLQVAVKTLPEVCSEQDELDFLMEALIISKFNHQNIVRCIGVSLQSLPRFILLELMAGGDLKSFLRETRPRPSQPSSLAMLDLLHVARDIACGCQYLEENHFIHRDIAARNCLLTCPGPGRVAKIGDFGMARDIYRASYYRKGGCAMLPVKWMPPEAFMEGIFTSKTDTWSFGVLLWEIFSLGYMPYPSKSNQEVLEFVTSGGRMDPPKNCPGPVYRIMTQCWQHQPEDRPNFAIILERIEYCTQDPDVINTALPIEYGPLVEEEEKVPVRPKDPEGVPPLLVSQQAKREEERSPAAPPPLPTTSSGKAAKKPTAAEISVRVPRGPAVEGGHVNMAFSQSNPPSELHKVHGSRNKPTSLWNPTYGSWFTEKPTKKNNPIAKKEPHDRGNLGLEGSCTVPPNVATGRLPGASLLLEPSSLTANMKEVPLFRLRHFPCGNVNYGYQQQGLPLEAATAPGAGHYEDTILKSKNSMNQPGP

[6] = molecular target: Serine/threonine-protein kinase Chk1 (Homo sapiens, UniProt O14757); experiment: Inhibition of CHEK1 (unknown origin)
Serine/threonine-protein kinase Chk1, sequence (O14757 whole entry, canonical isoform): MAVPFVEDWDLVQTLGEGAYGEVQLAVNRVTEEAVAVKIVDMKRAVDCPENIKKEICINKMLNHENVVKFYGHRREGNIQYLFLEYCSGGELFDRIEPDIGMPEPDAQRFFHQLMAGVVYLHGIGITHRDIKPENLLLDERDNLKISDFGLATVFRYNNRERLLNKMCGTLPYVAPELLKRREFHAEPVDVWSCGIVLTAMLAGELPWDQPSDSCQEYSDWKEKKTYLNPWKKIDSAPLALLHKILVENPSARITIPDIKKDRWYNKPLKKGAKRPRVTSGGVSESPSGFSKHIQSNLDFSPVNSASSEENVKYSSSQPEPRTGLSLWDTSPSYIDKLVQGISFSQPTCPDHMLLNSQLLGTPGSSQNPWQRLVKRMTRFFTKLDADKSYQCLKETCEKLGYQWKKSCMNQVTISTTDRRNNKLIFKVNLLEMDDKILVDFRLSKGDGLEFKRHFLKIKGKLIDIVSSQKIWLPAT

[7] = molecular target: Casein kinase I isoform alpha (Homo sapiens, UniProt P48729); experiment: Inhibition of CSNK1A1 (unknown origin)
Casein kinase I isoform alpha, sequence (P48729 whole entry, canonical isoform): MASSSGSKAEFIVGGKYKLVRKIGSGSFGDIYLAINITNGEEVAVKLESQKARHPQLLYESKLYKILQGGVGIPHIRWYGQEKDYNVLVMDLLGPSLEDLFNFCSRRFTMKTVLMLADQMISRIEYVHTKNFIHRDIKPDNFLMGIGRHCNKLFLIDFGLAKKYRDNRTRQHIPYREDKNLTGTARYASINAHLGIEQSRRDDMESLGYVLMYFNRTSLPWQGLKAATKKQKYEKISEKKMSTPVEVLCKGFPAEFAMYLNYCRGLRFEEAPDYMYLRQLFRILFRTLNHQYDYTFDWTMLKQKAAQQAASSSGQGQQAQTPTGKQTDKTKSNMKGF

[8] = molecular target: G protein-coupled receptor kinase 4 (Homo sapiens, UniProt P32298); experiment: Inhibition of GRK4 (unknown origin)
G protein-coupled receptor kinase 4, sequence (P32298 whole entry): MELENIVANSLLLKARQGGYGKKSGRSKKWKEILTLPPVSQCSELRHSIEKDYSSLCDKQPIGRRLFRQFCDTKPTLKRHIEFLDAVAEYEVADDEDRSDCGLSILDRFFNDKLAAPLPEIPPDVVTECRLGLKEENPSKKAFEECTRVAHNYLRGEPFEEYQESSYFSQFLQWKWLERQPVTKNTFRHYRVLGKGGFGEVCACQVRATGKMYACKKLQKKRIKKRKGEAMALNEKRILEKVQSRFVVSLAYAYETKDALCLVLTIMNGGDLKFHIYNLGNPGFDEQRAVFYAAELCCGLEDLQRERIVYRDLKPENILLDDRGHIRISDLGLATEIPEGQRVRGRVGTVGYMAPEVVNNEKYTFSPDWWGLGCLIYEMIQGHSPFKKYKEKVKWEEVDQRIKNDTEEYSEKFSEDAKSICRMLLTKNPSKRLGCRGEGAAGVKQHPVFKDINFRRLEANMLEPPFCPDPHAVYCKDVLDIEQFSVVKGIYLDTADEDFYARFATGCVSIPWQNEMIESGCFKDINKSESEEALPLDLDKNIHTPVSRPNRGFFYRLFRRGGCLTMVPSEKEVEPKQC

[9] = molecular target: Mitogen-activated protein kinase kinase kinase kinase 2 (Homo sapiens, UniProt Q12851); experiment: Inhibition of MAP4K2 (unknown origin)
[10] = molecular target: Serine/threonine-protein kinase N1 (Homo sapiens, UniProt Q16512); experiment: Inhibition of PKN1 (unknown origin)
Serine/threonine-protein kinase N1, sequence (Q16512 whole entry): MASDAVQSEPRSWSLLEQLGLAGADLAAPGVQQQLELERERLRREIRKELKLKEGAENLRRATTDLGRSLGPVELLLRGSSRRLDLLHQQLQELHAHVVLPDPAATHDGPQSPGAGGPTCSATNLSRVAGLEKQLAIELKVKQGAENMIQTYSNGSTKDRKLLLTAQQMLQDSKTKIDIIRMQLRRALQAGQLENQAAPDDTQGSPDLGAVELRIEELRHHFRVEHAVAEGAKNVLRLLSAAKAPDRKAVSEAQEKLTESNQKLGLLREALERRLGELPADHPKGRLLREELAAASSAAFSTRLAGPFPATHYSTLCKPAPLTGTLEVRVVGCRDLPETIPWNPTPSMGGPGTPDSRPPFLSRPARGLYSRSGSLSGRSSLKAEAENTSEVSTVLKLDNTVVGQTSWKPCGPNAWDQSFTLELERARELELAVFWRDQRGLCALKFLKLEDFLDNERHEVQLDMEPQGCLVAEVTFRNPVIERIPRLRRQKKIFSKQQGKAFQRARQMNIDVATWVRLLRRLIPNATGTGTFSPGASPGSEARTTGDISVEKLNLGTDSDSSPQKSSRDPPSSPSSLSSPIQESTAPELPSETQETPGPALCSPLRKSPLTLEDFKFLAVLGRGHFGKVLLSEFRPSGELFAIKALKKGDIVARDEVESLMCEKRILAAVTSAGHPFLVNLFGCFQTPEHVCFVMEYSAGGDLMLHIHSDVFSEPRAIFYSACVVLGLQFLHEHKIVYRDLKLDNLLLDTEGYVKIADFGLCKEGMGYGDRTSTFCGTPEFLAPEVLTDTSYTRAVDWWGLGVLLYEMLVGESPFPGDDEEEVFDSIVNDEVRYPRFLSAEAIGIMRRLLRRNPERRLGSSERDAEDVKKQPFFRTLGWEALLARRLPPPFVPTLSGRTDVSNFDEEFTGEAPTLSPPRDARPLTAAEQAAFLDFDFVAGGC

[11] = molecular target: Protein kinase C gamma type (Homo sapiens, UniProt P05129); experiment: Inhibition of PRKCG (unknown origin)
[12] = molecular target: Ribosomal protein S6 kinase alpha-6 (Homo sapiens, UniProt Q9UK32); experiment: Inhibition of RPS6KA6 (unknown origin)
Ribosomal protein S6 kinase alpha-6, sequence (Q9UK32 whole entry): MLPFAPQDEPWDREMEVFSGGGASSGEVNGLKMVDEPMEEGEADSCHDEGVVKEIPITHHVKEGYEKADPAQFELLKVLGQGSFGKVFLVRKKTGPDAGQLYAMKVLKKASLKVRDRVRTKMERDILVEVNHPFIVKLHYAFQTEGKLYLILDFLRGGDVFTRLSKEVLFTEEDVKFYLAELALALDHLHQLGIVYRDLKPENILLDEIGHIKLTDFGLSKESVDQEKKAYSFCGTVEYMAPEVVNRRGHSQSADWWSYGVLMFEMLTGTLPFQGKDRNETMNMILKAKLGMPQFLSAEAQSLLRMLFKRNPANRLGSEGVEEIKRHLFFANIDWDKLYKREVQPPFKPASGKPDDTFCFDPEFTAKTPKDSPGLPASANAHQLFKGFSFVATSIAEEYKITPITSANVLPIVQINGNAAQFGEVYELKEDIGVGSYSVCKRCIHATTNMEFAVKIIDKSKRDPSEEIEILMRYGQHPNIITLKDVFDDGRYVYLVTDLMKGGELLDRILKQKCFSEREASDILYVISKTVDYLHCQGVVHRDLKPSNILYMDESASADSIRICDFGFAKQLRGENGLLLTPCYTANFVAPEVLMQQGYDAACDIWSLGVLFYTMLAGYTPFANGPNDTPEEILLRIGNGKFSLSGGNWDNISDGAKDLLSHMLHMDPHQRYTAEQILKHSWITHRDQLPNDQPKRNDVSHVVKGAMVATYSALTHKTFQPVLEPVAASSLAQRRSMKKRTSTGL

[13] = molecular target: Testis-specific serine/threonine-protein kinase 1 (Homo sapiens, UniProt Q9BXA7); experiment: Inhibition of STK22D (unknown origin)
Testis-specific serine/threonine-protein kinase 1, sequence (Q9BXA7 whole entry): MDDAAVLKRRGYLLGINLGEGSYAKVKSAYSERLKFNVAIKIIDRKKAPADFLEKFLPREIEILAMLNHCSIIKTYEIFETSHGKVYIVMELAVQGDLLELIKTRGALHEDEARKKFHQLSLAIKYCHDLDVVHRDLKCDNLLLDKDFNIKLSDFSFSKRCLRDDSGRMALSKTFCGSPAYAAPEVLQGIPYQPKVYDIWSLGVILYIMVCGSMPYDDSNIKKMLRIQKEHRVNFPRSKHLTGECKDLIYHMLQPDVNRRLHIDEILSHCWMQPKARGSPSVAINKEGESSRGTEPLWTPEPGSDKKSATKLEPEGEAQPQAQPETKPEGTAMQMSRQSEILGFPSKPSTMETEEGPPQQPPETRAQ

[14] = molecular target: Serine/threonine-protein kinase TBK1 (Homo sapiens, UniProt Q9UHD2); experiment: Inhibition of TBK1 (unknown origin)
Mus musculus [15] = experiment: Antialzheimer activity in wildtype mouse assessed as number of Iba positive cells per FOV in thalamus at 1200 ppm administered as rodent chow starting from 1.5 months and measured after 4 months (reference value: 232 to 320); format: functional; settings: route po, time 2.5 months, 1825 h
[16] = molecular target: T1, Macrophage colony-stimulating factor 1 receptor (Mus musculus); experiment: In vivo inhibition of CSF1R in wildtype mouse assessed as iron reactivity by measuring hemosiderin intensity of prussian blue staining in thalamus at 1200 ppm administered as rodent chow starting from 1.5 months and measured after 7 months by confocal microscopic analysis (reference value: 0.068 to 2.717 a.u.); format: functional; settings: route po, time 5.5 months
Outline: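 Wild-type or 5xFAD mice fed PLX5622 (1200 ppm) in AIN-76A chow from 1.5 months of age, examined in 4- and 7-month-old cohorts. Brain sections stained with a Prussian blue kit per kit instructions to detect iron deposits (microbleeds).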

[17] = Effect on Hexb gene expression in 5XFAD mouse cortex at 1200 ppm administered as rodent chow starting from 1.5 months and measured after 7 months by RNA-Seq analysis (reference value: 70.260 to 103.252 RPKM); format: functional; settings: route po, time 5.5 months, 4015 h
[18] = Effect on Spi1 gene expression in wild type mouse cortex at 1200 ppm administered as rodent chow starting from 1.5 months and measured after 7 months by RNA-Seq analysis (reference value: 1.059 to 1.887 RPKM); format: functional; settings: route po, time 5.5 months, 4015 h
[19] = Effect on Spi1 gene expression in wild type mouse hippocampus at 1200 ppm administered as rodent chow starting from 1.5 months and measured after 7 months by RNA-Seq analysis (reference value: 1.111 to 1.682 RPKM); format: functional; settings: route po, time 5.5 months, 4015 h
[20] = Effect on ccl6 gene expression in 5XFAD mouse hippocampus at 1200 ppm administered as rodent chow starting from 1.5 months and measured after 7 months by RNA-Seq analysis (reference value: 5.688 to 8.240 RPKM); format: functional; settings: route po, time 5.5 months, 4015 h
[21] = Effect on Cst7 gene expression in 5XFAD mouse cortex at 1200 ppm administered as rodent chow starting from 1.5 months and measured after 7 months by RNA-Seq analysis (reference value: 9.853 to 27.586 RPKM); format: functional; settings: route po, time 5.5 months, 4015 h
[22] = Effect on Ctsd gene expression in 5XFAD mouse thalamus at 1200 ppm administered as rodent chow starting from 1.5 months and measured after 7 months by RNA-Seq analysis (reference value: 209.488 to 301.760 RPKM); format: functional; settings: route po, time 5.5 months, 4015 h
Mus musculus [23] = experiment: Prevention of Tmem119 gene upregulation in 5XFAD mouse hippocampus at 1200 ppm administered as rodent chow starting from 1.5 months and measured after 7 months by Nanostring analysis; format: functional, tissue-based; settings: route po, time 5.5 months
Mus musculus [24] = experiment: Prevention of Nell2 gene downregulation in 5XFAD mouse hippocampus at 1200 ppm administered as rodent chow starting from 1.5 months and measured after 7 months by Nanostring analysis; format: functional, tissue-based; settings: route po, time 5.5 months

## FC(F)(F)c1ccc(CNc2ccc(Cc3c[nH]c4ncc(Cl)cc34)cn2)cn1 [PEXIDARTINIB]
[1]
  concentration at 2555 h: 5 µM
[2]
  Activity: 205

## COc1ncc(F)cc1CNc1ccc(Cc2c[nH]c3ncc(C)cc23)c(F)n1 [PLX-5622]
[3]
  IC50: > 1000 nM
[4]
  IC50: > 1000 nM
[5]
  IC50: > 1000 nM
[6]
  IC50: > 1000 nM
[7]
  IC50: > 1000 nM
[8]
  IC50: > 1000 nM
[9]
  IC50: > 1000 nM
[10]
  IC50: > 1000 nM
[11]
  IC50: > 1000 nM
[12]
  IC50: > 1000 nM
[13]
  IC50: > 1000 nM
[14]
  IC50: > 1000 nM
Mus musculus [15]
  Activity: 0
[16]
  Flu intensity: 0.086 a.u.
[17]
  Activity: 11.641 RPKM
[18]
  Activity: 0 RPKM
[19]
  Activity: 0.055 RPKM
[20]
  Activity: 0.488 RPKM
[21]
  Activity: 0.887 RPKM
[22]
  Activity: 111.226 RPKM
Mus musculus [23]
  Activity: Active
Mus musculus [24]
  Activity: Active
